Test results published in article PMC7042484 (Redox Biology, 2020).

Columns and labels:
human NOX4 = molecular target: T1, human NOX4 (Homo sapiens, UniProt Q9NPH5); assay: Initial evaluation on NOX4 membrane preparations; assay type: biochemical
T1 sequence (Q9NPH5 1-578): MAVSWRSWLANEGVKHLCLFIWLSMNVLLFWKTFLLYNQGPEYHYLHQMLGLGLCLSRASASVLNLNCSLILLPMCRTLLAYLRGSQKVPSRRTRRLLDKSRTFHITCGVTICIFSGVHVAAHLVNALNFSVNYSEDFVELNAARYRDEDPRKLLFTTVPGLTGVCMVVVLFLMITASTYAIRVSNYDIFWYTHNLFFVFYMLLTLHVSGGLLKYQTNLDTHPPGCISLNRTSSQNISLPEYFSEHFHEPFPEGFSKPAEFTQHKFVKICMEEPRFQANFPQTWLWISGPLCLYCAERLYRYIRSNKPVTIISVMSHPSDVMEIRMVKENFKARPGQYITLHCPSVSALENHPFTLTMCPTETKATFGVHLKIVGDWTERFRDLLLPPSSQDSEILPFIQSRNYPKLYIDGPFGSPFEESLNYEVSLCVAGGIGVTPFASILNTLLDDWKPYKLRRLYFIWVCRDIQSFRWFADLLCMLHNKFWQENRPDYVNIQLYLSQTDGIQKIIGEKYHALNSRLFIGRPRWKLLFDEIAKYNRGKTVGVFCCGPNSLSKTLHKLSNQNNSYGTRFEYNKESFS
T1 sequence (P13498 2-195 partner limits assumed): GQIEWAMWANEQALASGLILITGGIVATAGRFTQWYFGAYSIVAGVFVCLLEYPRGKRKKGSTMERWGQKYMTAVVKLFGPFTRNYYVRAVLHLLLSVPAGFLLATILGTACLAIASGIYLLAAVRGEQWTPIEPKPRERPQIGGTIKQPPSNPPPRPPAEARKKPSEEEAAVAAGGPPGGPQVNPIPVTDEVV
Procedure, shortened: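 NOX4-p22 membranes from transfected HEK293 EBNA-1 cells, compound 100 μM, 10 min preincubation at 4 °C in PBS. Amplex Red: 100 μg membranes, 12.5 μM Amplex Red, 0.02 U/ml HRP, 40 μM FAD, started with 40 μM NADPH, ex 572/em 583 nm. CBA: 50 μg membranes, 20 μM FAD, then 200 μM coumarin boronic acid and 50 μM NADPH, ex 320/em 430 nm.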

human NOX2 = molecular target: T2, human NOX2 (Homo sapiens, UniProt P04839); assay: Initial evaluation on NOX2 membrane preparations; assay type: biochemical
T2 sequence (P04839 2-570 limits assumed): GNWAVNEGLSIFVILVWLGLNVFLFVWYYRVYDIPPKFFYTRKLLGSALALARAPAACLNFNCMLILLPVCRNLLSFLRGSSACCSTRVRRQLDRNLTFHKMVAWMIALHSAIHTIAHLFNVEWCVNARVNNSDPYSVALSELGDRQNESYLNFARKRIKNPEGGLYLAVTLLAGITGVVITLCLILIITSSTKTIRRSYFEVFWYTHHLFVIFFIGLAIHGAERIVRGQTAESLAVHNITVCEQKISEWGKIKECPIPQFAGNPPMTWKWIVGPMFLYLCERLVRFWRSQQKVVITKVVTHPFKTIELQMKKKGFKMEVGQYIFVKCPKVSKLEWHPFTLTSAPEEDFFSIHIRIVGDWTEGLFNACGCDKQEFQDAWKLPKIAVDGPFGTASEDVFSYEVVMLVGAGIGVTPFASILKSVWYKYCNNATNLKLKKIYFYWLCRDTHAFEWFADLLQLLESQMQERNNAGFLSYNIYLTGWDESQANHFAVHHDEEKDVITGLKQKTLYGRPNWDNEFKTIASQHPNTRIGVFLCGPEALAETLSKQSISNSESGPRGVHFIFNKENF
T2 sequence (P13498 2-195 partner limits assumed): T1 sequence (P13498 2-195 partner limits assumed)

[1] = tested on: C-terminal mutant dehydrogenase domain of bacterial NOX5; assay: NADPH-depletion assay on C-terminal mutant NOX5 dehydrogenase domain; assay type: biochemical, Cylindrospermum stagnale; conditions: 100 μM inhibitor, C-terminal (PWLEL) low-activity mutant
[2] = tested on: C668S mutant of the NOX5 dehydrogenase domain; assay: Enzymatic assay on C668S mutant NOX5 dehydrogenase domain; assay type: biochemical, Cylindrospermum stagnale; conditions: enzymatic assays
Procedure, shortened: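 Purified strep-tagged C. stagnale NOX5 dehydrogenase domain (residues 413–693), C668S mutant, 1 μM in 50 mM Hepes pH 7.5 without added FAD. Run at 25 °C in a thermostatted spectrophotometer; rates followed as NADPH oxidation at 340 nm.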

`c1ccc(Cn2nnc3c(Sc4nc5ccccc5o4)ncnc32)cc1` [VAS2870, 3-benzyl-7-(2-benzoxazolyl)thio-1,2,3-triazolo[4,5-d]pyrimidine] was tested, and the “inhibition of NOX4 (in words)” value (human NOX4; 100 μM compound, membranes) was “powerful NOX4 inhibitors”, the inhibition at 100 µM (human NOX4; read-out: inhibition of NOX4) was 40 to 70% and the inhibition at 100 µM (human NOX2; read-out: inhibition of NOX2) was 40 to 70%. For the same compound, the “inhibition of NOX2 with long incubation” value (human NOX2; sufficiently long incubation times (Fig. 7B)) was “became significant”, the “inhibition of the mutant dehydrogenase” value [1] was 20–30% and the “inhibition of the C668S mutant domain” value [2] was “could not inhibit the mutant domain”.
